Measured values reported in ChEMBL document CHEMBL1145129, “Design, synthesis, and anticancer properties of 4,4'-dihydroxybenzophenone-2,4-dinitrophenylhydrazone and analogues” (J Med Chem, 2003).
In brackets after ≈: the same amount, converted by molar mass.

Key:
[1] = species: Homo sapiens; assay: In vitro cytotoxicity against Human lung tumor cells; Not available.; assay type: functional
Method in brief: (§1)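 Fresh surgical human tumor specimens minced to ≤0.1 mm fragments in RPMI-1640 with 10% FBS, streptomycin and penicillin (10⁶–10⁸ cells/mL), explanted into slide flasks. Exposed 24 h at 37 °C, 5% CO₂, to test agent 0.1–20 μg/mL (≥5 doses over 3 logs), in duplicate. Washed, recultured 7–14 days, fixed, HPF cell counts vs control; IC50 (SD) from percent growth.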

[2] = test system: Melanoma tumor cell line; assay: In vitro cytotoxicity against Human melanoma tumor cells; Not available.; assay type: functional, cell-based; method in brief: as §1
[3] = test system: breast cancer cells (Homo sapiens); assay: In vitro cytotoxicity in Human breast tumor cells
[4] = In vitro cytotoxicity in Human breast tumor cells; assay type: functional, cell-based; method in brief: as §1
[5] = test system: Colon carcinoma cell; assay: In vitro cytotoxicity was tested in human colon tumor cells; assay type: functional, cell-based; method in brief: as §1
[6] = species: Homo sapiens; assay: In vitro cytotoxicity in Human ovary tumor cells; assay type: functional; details: Female gonad; method in brief: as §1
[7] = species: Homo sapiens; assay: In vitro cytotoxicity against Human lung tumor cells.; assay type: functional; method in brief: as §1
[8] = test system: Melanoma tumor cell line; assay: In vitro cytotoxicity against Human melanoma tumor cells.; assay type: functional, cell-based; method in brief: as §1
[9] = In vitro cytotoxicity in K 1735 M2 cell line; assay type: functional
[10] = In vitro cytotoxicity in KM 12L4 cell line; assay type: functional, cell-based; details: Homo sapiens
Method in brief: (§2)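 Established tumor lines kept in RPMI-1640 with 10% fetal calf serum and penicillin/streptomycin at 36 °C, 10% CO₂. Seeded 2000–3000 cells/well; hydrazone-containing medium added after 18 h, then 36 h further culture. Viable cells read by MTT absorbance at 570 nm; cytostasis (%) = (1 − A_treated/A_control) × 100.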

[11] = test system: MDA-MB-435; assay: In vitro cytotoxicity in MDA-MB-435 cell line; assay type: functional, cell-based; details: Homo sapiens; method in brief: as §2
[12] = In vitro cytotoxicity in SN 12 PM6 cell line; assay type: functional, cell-based; details: Homo sapiens; method in brief: as §2
[13] = In vitro cytotoxicity in FDCP-1 cell line; details: Mus musculus, FDC-P1
[14] = In vitro cytotoxicity in B 16 F10 cell line; details: Mus musculus, B16-F10
[15] = In vitro cytotoxicity in KM 12 C cell line; assay type: functional; details: Homo sapiens, KM12C; method in brief: as §2
[16] = In vitro cytotoxicity in KM 12 SM cell line; assay type: functional; details: Homo sapiens, KM12
Method in brief: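 Established lines kept in RPMI-1640 with 10% fetal calf serum and penicillin/streptomycin at 36 °C, 10% CO₂. Cells seeded at 2000–3000 cells/well, hydrazones added at several concentrations after 18 h, and exposed a further 36 h. Viable cells read by MTT absorbance at 570 nm; cytostasis (%) = (1 − A/B)×100 against untreated control.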

[17] = In vitro cytotoxicity in MDA-MB-435/lung met cell line; assay type: functional; details: Homo sapiens; method in brief: as §2
[18] = In vitro cytotoxicity in estrogen receptor and progesterone receptor negative Human breast tumor cells; (5+/-2, 0.2+/-0.3); assay type: functional, cell-based
[19] = In vitro cytotoxicity in estrogen receptor negative progesterone receptor positive Human breast tumor cells; (3+/-2, 0.4+/-0.1); assay type: functional, cell-based
[20] = In vitro cytotoxicity in estrogen receptor positive progesterone receptor negative Human breast tumor cells; (>5, 0.5); assay type: functional, cell-based
[21] = test system: Colon carcinoma cell; assay: In vitro cytotoxicity in Human colon tumor cells; (>12+/-4, >12+/-5); assay type: functional, cell-based
[22] = species: Homo sapiens; assay: In vitro cytotoxicity in Human ovary tumor cells; (3+/-3, 4.2+/-4); assay type: functional; details: Female gonad
[23] = species: Homo sapiens; assay: In vitro cytotoxicity in Human lung tumor cells; (5+/-5, 6+/-5); assay type: functional
[24] = test system: Melanoma tumor cell line; assay: In vitro cytotoxicity in Human melanoma tumor cells; (5+/-4, >10); assay type: functional, cell-based
[25] = test system: breast cancer cells (Homo sapiens); assay: In vitro cytotoxicity in estrogen receptor and progesterone receptor positive Human breast tumor cells; (2.5+/-0.9, 0.5+/-1)

| Compound | IC50 [1] | IC50 [2] | IC50 [3] | IC50 [4] | IC50 [5] | IC50 [6] | IC50 [7] | IC50 [8] | other results |
| --- | --- | --- | --- | --- | --- | --- | --- | --- | --- |
| O=[N+]([O-])c1ccc(N/N=C(\c2ccccc2)c2ccc(O)cc2O)c([N+](=O)[O-])c1 | Not Active | Not Active | 0.5 µg/mL (≈ 1.27 µM) |  |  |  |  |  |  |
| O=[N+]([O-])c1ccc(NN=c2c3ccccc3[s+]([O-])c3ccccc23)c([N+](=O)[O-])c1 (stereo unspecified) |  |  |  | > 10 µg/mL | > 10 µg/mL | > 10 µg/mL | > 10 µg/mL | > 10 µg/mL |  |
| O=[N+]([O-])c1ccccc1NN=C(c1ccc(O)cc1)c1ccc(O)cc1 | Not Active | Not Active | 3.9 µg/mL (≈ 11.2 µM) |  | 4.7 µg/mL (≈ 13.5 µM) |  |  |  |  |
| O=[N+]([O-])c1ccc(NN=C(c2ccccc2)c2ccccc2)c([N+](=O)[O-])c1 |  |  | > 5 µg/mL |  |  | > 10 µg/mL | > 5 µg/mL | > 10 µg/mL |  |
| O=[N+]([O-])c1ccc(NN=C(c2ccccc2O)c2ccccc2O)c([N+](=O)[O-])c1 |  |  | 4.7 µg/mL (≈ 11.9 µM) |  | 8 µg/mL (≈ 20.3 µM) | 5 µg/mL (≈ 12.7 µM) | 6 µg/mL (≈ 15.2 µM) | > 5 µg/mL |  |
| COc1ccc2c(=NNc3ccc([N+](=O)[O-])cc3[N+](=O)[O-])c3ccc(OC)cc3oc2c1 | Not Active | Not Active |  | > 5 µg/mL |  |  |  |  | IC50 [9]: 0.64 µg/mL (≈ 1.47 µM); IC50 [10]: 1.57 µg/mL (≈ 3.6 µM); IC50 [11]: 0.41 µg/mL (≈ 0.94 µM); IC50 [12]: 0.62 µg/mL (≈ 1.42 µM); IC50 [13]: 0.95 µg/mL (≈ 2.18 µM); IC50 [14]: 0.44 µg/mL (≈ 1.01 µM) |
| O=[N+]([O-])c1ccc(/N=N/c2c3cccc(O)c3c(O)c3c(O)cccc23)c([N+](=O)[O-])c1 |  | Not Active |  | 0.03 µg/mL (≈ 0.0714 µM) | 0.03 µg/mL (≈ 0.0714 µM) |  | 0.12 µg/mL (≈ 0.285 µM) |  | IC50 [9]: 0.02 µg/mL (≈ 0.0476 µM); IC50 [15]: 0.03 µg/mL (≈ 0.0714 µM); IC50 [16]: 0.05 µg/mL (≈ 0.119 µM); IC50 [10]: 0.02 µg/mL (≈ 0.0476 µM); IC50 [11]: 0.02 µg/mL (≈ 0.0476 µM); IC50 [17]: 0.03 µg/mL (≈ 0.0714 µM); IC50 [12]: 0.03 µg/mL (≈ 0.0714 µM) |
| O=[N+]([O-])c1ccc(N/N=C(\c2ccc(O)cc2)c2ccc(Cl)cc2)c([N+](=O)[O-])c1 | Not Active | Not Active | 8.7 µg/mL (≈ 21.1 µM) |  | > 10 µg/mL |  |  |  |  |
| O=[N+]([O-])c1ccc(NN=c2c3ccccc3oc3ccccc23)c([N+](=O)[O-])c1 |  |  |  | 0.04 µg/mL (≈ 0.106 µM) | 0.05 µg/mL (≈ 0.133 µM) | 0.05 µg/mL (≈ 0.133 µM) | > 10 µg/mL | > 10 µg/mL |  |
| O=[N+]([O-])c1ccc(/N=N/c2c3cc(O)ccc3c(NNc3ccc([N+](=O)[O-])cc3[N+](=O)[O-])c3cc(O)ccc23)c([N+](=O)[O-])c1 |  | Not Active |  | 2.5 µg/mL (≈ 4.16 µM) | 3.9 µg/mL (≈ 6.5 µM) |  | 1 µg/mL (≈ 1.67 µM) |  |  |
| Oc1ccc(C(=NNc2ccccc2)c2ccc(O)cc2)cc1 |  |  | > 5 µg/mL |  | > 5 µg/mL | 6.2 µg/mL (≈ 20.4 µM) | > 10 µg/mL | 7 µg/mL (≈ 23 µM) |  |
| CC(=O)Oc1cccc2c(/N=N/c3ccc([N+](=O)[O-])cc3[N+](=O)[O-])c3cccc(OC(C)=O)c3c(O)c12 |  |  |  | 0.04 µg/mL (≈ 0.0793 µM) | 0.16 µg/mL (≈ 0.317 µM) | 0.3 µg/mL (≈ 0.595 µM) | 0.1 µg/mL (≈ 0.198 µM) | 0.07 µg/mL (≈ 0.139 µM) | IC50 [9]: 0.042 µg/mL (≈ 0.0833 µM); IC50 [10]: 0.07 µg/mL (≈ 0.139 µM); IC50 [11]: 0.041 µg/mL (≈ 0.0813 µM); IC50 [12]: 0.021 µg/mL (≈ 0.0416 µM) |
| CC(=O)c1ccc2c(c1)/C(=N\Nc1ccc([N+](=O)[O-])cc1[N+](=O)[O-])c1ccc(C(C)=O)cc1-2 |  |  |  | > 5 µg/mL | 0.7 µg/mL (≈ 1.58 µM) | 0.9 µg/mL (≈ 2.03 µM) | > 5 µg/mL | 0.5 µg/mL (≈ 1.13 µM) |  |
| O=[N+]([O-])c1ccc(/N=N/c2c3ccccc3c(O)c3c(O)c4ccccc4cc23)c([N+](=O)[O-])c1 |  | Not Active |  | 0.3 µg/mL (≈ 0.66 µM) |  |  | 0.1 µg/mL (≈ 0.22 µM) |  |  |
| O=[N+]([O-])c1ccc(/N=N/c2c3ccccc3c(O)c3c(O)c(O)ccc23)c([N+](=O)[O-])c1 |  |  |  | 0.007 µg/mL (≈ 0.0167 µM) | 0.25 µg/mL (≈ 0.595 µM) | > 10 µg/mL | > 10 µg/mL | > 5 µg/mL |  |
| C=CCOc1cccc2c(/N=N/c3ccc([N+](=O)[O-])cc3[N+](=O)[O-])c3cccc(OC(C)=O)c3c(O)c12 |  | Not Active |  | 0.1 µg/mL (≈ 0.199 µM) | 0.08 µg/mL (≈ 0.159 µM) |  | 0.07 µg/mL (≈ 0.139 µM) |  |  |
| O=[N+]([O-])c1ccc(NN=C2c3cc(O)ccc3-c3ccc(O)cc32)c([N+](=O)[O-])c1 |  |  |  | 0.05 µg/mL (≈ 0.127 µM) | 0.06 µg/mL (≈ 0.153 µM) | 0.08 µg/mL (≈ 0.204 µM) | > 10 µg/mL | 4.1 µg/mL (≈ 10.5 µM) |  |
| O=[N+]([O-])c1ccc(N/N=C(\c2ccccc2)c2ccc(O)cc2)c([N+](=O)[O-])c1 | Not Active |  | 5 µg/mL (≈ 13.2 µM) |  | 0.5 µg/mL (≈ 1.32 µM) | 0.3 µg/mL (≈ 0.793 µM) |  | > 10 µg/mL |  |
| Cc1ccc(NN=C(c2ccc(O)cc2)c2ccc(O)cc2)c(C)c1 | Not Active | Not Active | 10 µg/mL (≈ 30.1 µM) |  |  |  |  |  |  |
| O=[N+]([O-])c1ccc(NN=C(c2ccc(O)cc2)c2ccc(O)cc2)c([N+](=O)[O-])c1 [SIVIFENE] |  |  |  |  |  |  |  |  | IC50 [16]: 5.4 µg/mL (≈ 13.7 µM); IC50 [11]: 2.1 µg/mL (≈ 5.33 µM); IC50 [12]: 4 µg/mL (≈ 10.1 µM); IC50 [18]: 12.6 µg/mL (≈ 32 µM); IC50 [19]: > 10 µg/mL; IC50 [20]: > 10 µg/mL; IC50 [21]: 15.2 µg/mL (≈ 38.5 µM); IC50 [22]: 12.3 µg/mL (≈ 31.2 µM); IC50 [23]: 4.9 µg/mL (≈ 12.4 µM); IC50 [24]: 7 µg/mL (≈ 17.8 µM); IC50 [13]: 9.1 µg/mL (≈ 23.1 µM); IC50 [14]: 1 µg/mL (≈ 2.54 µM); IC50 [25]: 3.5 µg/mL (≈ 8.88 µM) |
| O=[N+]([O-])c1ccc(NN=C(c2ccc(O)cc2O)c2ccc(O)cc2O)c([N+](=O)[O-])c1 |  | Not Active | > 10 µg/mL |  | > 5 µg/mL | 0.03 µg/mL (≈ 0.0704 µM) | > 5 µg/mL |  |  |
| COc1ccc(C(=NNc2ccc([N+](=O)[O-])cc2[N+](=O)[O-])c2ccc(OC)cc2O)c(O)c1 | Not Active | Not Active | 1.5 µg/mL (≈ 3.3 µM) |  | 4.5 µg/mL (≈ 9.9 µM) | > 5 µg/mL |  |  |  |
